Measured values from different studies.
pEC50: −log10 of the molar value.
Effect on: cell growth or viability

| SMILES | cell line | technique | concentration | time | endpoint | result |
| --- | --- | --- | --- | --- | --- | --- |
| O=C(Nc1cccc(Br)c1)c1cccc(S(=O)(=O)N2CCCCCC2)c1 | OCI-Ly1 | ATP luminescence | 1 µM | 5 days | viability | 153% |
| CN(C)CCNC(=O)c1ccc(-c2nc3ccc4[nH]ncc4c3c3c2COCC3)cc1 | K562 | resazurin | – | 72 h | GI50 | 3500 nM |
| O=C(CCCCCCSc1ccc2ccccc2c1)NO | OCI-Ly1 | ATP luminescence | 0.1 µM | 5 days | viability | 194% |
| O=C(NCC1CC1)c1ccc(-c2nc3ccc4[nH]ncc4c3c3c2CCCC3)cc1 | K562 | resazurin | – | 72 h | GI50 | > 10000 nM |
| COC(=O)CNC(=O)C(=O)OC | OCI-Ly1 | ATP luminescence | 0.1 µM | 5 days | viability | 198% |
| O=C(Nc1ccc(-c2ccccc2)cc1)[C@H]1O[C@H](O[C@@H]2[C@@H](OCc3ccc4ccccc4c3)[C@H](O[C@H]3O[C@H](CNS(=O)(=O)O)[C@@H](OCc4ccc5ccccc5c4)C[C@H]3NS(=O)(=O)O)[C@@H](NS(=O)(=O)O)C[C@H]2NS(=O)(=O)O)[C@H](OCc2ccc3ccccc3c2)[C@@H](NS(=O)(=O)O)[C@@H]1OCc1ccc2ccccc2c1 | 4T1 | CCK-8 | – | 48 h | pEC50 | 4.90 |
| O=C(CCCCCCC(=O)Nc1ccccc1)NO | OCI-Ly1 | ATP luminescence | 0.1 µM | 5 days | viability | 162% |
| CCCCCCCCCCCCCCCCCCOc1cccc(CC(=O)OCCC[N+](C)(C)C)c1 | HOP-62 | SRB | 10 µM | – | inhibition | 15.9% |
| Cc1n[nH]c2ccc3nc(-c4ccc(C(=O)NCCN5CCCC5)cc4)c4c(c3c12)CCCC4 | K562 | resazurin | – | 72 h | GI50 | 2300 nM |
| CCCCCCCCCCCCCCCCCCOc1cccc(CC(=O)OCC[N+]2(C)CCCC2)c1 | HOP-62 | SRB | 10 µM | – | inhibition | 9.94% |
| CN(C)CCNC(=O)c1ccc(-c2nc3ccc4[nH]ncc4c3c3c2CCCCC3)c(F)c1 | K562 | resazurin | – | 72 h | GI50 | 1400 nM |
| CCCCCCCCCCCCCCCCCCOc1cccc(CC(=O)OCC[N+](C)(C)C)c1 | HOP-62 | SRB | 10 µM | – | inhibition | 3.94% |
| Cc1n[nH]c2ccc3nc(-c4ccc(C(=O)NCCN(C)C)cc4F)c4c(c3c12)CCCCC4 | K562 | resazurin | – | 72 h | GI50 | 2000 nM |
| CCCCCCCCCCCCCCCCCCOc1ccccc1CC(=O)OCC[N+](CC)(CC)CC | HOP-62 | SRB | 10 µM | – | inhibition | 59% |
| C[C@H](Nc1ccc2c(c1)OCCn1cc(N3C(=O)OC[C@H]3C(F)F)nc1-2)C(N)=O | ESS-1 | ATP luminescence | – | 5 days | pEC50 | 6.47 |
